According to ChEMBL document CHEMBL4814059, “Redefining the Histone Deacetylase Inhibitor Pharmacophore: High Potency with No Zinc Cofactor Interaction” (ACS Med Chem Lett, 2021):
pEC50, pIC50: −log10 of the molar value. Active and inactive are the calls of the source. The rule behind the calls is not given here.

Assays:
[1] = Fraction unbound in rat plasma; type: ADME, cell-free
Histone deacetylase 3 [2] = target: T1, Histone deacetylase 3 (Homo sapiens, UniProt O15379); assay: Inhibition of recombinant human FLAG-tagged HDAC3 expressed in human HEK293F cells co-expressing His6-tagged SMRT (1 to 899 residues) using Fluor-de-lys substrate as substrate incubated for 3 hrs followed by substrate addition and measured after 60 mins by fluorescence based assay
T1 sequence (O15379 whole entry, the tested form may be a part): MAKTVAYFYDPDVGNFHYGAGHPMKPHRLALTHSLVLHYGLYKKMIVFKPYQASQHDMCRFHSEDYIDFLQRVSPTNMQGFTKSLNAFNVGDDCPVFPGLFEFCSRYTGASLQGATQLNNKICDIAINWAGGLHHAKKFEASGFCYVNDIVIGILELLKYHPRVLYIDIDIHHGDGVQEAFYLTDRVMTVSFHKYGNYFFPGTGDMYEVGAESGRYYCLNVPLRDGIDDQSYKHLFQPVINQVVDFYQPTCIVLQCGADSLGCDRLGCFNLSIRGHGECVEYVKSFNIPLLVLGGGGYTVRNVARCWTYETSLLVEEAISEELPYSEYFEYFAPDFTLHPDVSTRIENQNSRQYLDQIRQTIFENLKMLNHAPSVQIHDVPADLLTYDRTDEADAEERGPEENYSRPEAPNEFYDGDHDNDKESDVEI

[3] = target: T2, Class 1 histone deacetylase (Homo sapiens, UniProt Q13547+O15379+Q92769+Q9BY41); type: tissue-based; conditions: 2c4
T2 sequence (O15379 whole entry, looked up): as the sequence (O15379 whole entry, the tested form may be a part) above
T2 sequence (Q13547 whole entry, looked up): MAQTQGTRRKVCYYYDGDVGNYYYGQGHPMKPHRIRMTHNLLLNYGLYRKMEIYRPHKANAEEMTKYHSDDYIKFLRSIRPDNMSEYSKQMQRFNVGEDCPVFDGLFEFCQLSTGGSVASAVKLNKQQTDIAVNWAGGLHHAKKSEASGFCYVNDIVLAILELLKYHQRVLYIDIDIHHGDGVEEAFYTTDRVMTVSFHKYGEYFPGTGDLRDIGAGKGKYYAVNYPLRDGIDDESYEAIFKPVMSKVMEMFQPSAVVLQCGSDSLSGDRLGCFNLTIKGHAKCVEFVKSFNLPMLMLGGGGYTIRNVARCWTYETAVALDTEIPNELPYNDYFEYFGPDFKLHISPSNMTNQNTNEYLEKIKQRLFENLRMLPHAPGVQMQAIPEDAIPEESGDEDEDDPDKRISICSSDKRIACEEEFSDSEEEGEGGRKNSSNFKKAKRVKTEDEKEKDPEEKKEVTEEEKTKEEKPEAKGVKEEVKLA
T2 sequence (Q92769 whole entry, looked up): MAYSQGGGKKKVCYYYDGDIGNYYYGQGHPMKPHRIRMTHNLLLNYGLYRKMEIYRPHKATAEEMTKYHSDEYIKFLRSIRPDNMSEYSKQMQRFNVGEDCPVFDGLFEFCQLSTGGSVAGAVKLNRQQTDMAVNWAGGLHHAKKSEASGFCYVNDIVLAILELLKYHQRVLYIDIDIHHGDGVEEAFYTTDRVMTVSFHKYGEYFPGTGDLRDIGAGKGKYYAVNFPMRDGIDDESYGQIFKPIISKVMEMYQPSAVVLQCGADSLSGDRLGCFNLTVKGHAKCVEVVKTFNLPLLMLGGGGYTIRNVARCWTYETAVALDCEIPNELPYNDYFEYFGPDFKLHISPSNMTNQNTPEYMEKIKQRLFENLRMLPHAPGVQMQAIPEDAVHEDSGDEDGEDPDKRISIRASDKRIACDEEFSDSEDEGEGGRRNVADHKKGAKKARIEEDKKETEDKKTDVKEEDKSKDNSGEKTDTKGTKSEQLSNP
T2 sequence (Q9BY41 whole entry, looked up): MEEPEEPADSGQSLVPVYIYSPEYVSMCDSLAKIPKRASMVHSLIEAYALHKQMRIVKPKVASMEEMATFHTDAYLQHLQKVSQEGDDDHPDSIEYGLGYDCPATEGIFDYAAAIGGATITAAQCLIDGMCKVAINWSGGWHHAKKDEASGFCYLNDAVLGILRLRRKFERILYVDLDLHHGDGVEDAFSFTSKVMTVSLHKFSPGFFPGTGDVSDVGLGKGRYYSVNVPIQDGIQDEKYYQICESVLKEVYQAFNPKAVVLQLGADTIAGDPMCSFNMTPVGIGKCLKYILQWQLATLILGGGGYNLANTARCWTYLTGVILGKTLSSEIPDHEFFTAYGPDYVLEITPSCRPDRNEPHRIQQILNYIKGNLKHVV

Histone deacetylase 1 = Histone deacetylase 1 (Homo sapiens, UniProt Q13547); assay: Inhibition of recombinant human C-terminal FLAG-tagged HDAC1 expressed in human HEK293F cells using Fluor-de-lys substrate as substrate incubated for 3 hrs followed by substrate addition and measured after 60 mins by fluorescence based assay
Histone deacetylase 1, sequence (Q13547 whole entry): as the sequence (Q13547 whole entry, looked up) above

Histone deacetylase 2 = Histone deacetylase 2 (Homo sapiens, UniProt Q92769); assay: Inhibition of recombinant human C-terminal FLAG-tagged HDAC2 expressed in human HEK293F cells using Fluor-de-lys substrate as substrate incubated for 3 hrs followed by substrate addition and measured after 60 mins by fluorescence based assay
Histone deacetylase 2, sequence (Q92769 whole entry): as the sequence (Q92769 whole entry, looked up) above

[4] = target: T3, Nuclear receptor subfamily 1 group I member 2 (Homo sapiens, UniProt O75469); assay: Activation of PXR (unknown origin) expressed in human DPX2 cells co-expressing luciferase gene under control of CYP3A4 promoter assessed as induction of CYP3A4 transcriptional activity incubated for overnight by luminescence based analysis; type: ADME, cell-based
T3 sequence (O75469 whole entry): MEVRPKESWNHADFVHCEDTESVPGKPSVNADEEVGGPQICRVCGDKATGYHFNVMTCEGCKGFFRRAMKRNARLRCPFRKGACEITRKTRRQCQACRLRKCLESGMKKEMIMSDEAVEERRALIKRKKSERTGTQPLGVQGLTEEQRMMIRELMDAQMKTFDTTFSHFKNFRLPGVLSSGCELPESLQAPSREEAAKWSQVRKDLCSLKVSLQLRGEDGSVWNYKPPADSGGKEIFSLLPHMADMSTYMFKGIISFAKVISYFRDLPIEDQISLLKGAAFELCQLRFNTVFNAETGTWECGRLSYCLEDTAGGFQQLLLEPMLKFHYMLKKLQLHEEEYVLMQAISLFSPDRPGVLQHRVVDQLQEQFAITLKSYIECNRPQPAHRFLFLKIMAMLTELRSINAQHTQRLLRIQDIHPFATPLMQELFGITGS

Cytochrome P450 2C9 = Cytochrome P450 2C9 (Homo sapiens, UniProt P11712); assay: Inhibition of CYP2C9 in human liver microsomes assessed as reduction in 4'-hydroxy diclofenac level using diclofenac as substrate incubated for 10 mins by LC-MS/MS analysis; type: ADME
Cytochrome P450 2C9, sequence (P11712 whole entry): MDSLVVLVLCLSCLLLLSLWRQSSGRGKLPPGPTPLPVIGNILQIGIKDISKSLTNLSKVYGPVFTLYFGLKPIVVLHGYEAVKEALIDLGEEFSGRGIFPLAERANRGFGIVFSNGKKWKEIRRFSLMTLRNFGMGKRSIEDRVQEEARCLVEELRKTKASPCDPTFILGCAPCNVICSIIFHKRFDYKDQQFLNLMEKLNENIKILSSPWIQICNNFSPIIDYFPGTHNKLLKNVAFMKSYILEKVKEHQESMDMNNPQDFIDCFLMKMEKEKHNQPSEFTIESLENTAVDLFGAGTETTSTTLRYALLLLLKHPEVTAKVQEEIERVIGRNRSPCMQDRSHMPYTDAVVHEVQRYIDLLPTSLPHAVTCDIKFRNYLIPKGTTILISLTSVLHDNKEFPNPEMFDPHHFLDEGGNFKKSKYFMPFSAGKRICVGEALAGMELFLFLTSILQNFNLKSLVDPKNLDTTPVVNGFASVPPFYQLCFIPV

[5] = target: T2, Class 1 histone deacetylase; assay: Ratio of IC50 for inhibition of class 1 HDAC in human Jurkat 2C4 model of HIV latency in presence of 5% heat inactivated NHS to IC50 for inhibition of class 1 HDAC in human Jurkat 2C4 model of HIV latency in presence of 0.1% heat inactivated NHS by Steady-Glo luciferase assay
Procedure, shortened: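 Latent HIV luciferase-reporter Jurkat cells were treated with compound and latency reversal was read as increased luminescence. […] Values are means of at least two measurements.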

[6] = Oral bioavailability in Wistar Han rat; type: ADME, organism-based; conditions: in vivo
[7] = Half life in Wistar Han rat; type: ADME; conditions: in vivo
Histone deacetylase 3 [8] = target: T1, Histone deacetylase 3; assay: Inhibition of recombinant human FLAG-tagged HDAC3 expressed in human HEK293F cells co-expressing His6-tagged SMRT (1 to 899 residues) assessed as fast-on/fast-off kinetics inhibition using Fluor-de-lys substrate as substrate by fluorescence based analysis
[9] = target: T2, Class 1 histone deacetylase; assay: Inhibition of class 1 HDAC in human Jurkat 2C4 model of HIV latency assessed as reactivation of HIV latency incubated for 18 to 24 hrs in presence of 5% heat inactivated NHS by Steady-Glo luciferase assay; type: tissue-based
[10] = Genotoxicity in Salmonella typhimurium TA100 in presence of liver S9 fraction by Ames test; type: toxicity, subcellular; conditions: salmonella enterica subsp. enterica serovar typhimurium
Procedure, shortened: (§1)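 Exploratory, non-GLP Ames mutagenicity test run on a 3-strain panel.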

[11] = Plasma clearance in Wistar Han rat; type: ADME
[12] = target: T2, Class 1 histone deacetylase; assay: Inhibition of class 1 HDAC in quiescent human primary T-cell model of VSV-G pseudotyped HIV-1 latency assessed as reactivation of HIV latency incubated for 24 hrs in presence of 10% FBS by NanoGlo luciferase assay; type: tissue-based
[13] = Genotoxicity in Salmonella typhimurium TA1535 in presence of liver S9 fraction by Ames test; type: toxicity, subcellular; conditions: salmonella enterica subsp. enterica serovar typhimurium; procedure, shortened: as §1
[14] = Genotoxicity in Salmonella typhimurium TA98 in presence of liver S9 fraction by Ames test; type: toxicity, subcellular; conditions: salmonella enterica subsp. enterica serovar typhimurium; procedure, shortened: as §1
Histone deacetylase 3 [15] = target: T1, Histone deacetylase 3; assay: Inhibition of recombinant human FLAG-tagged HDAC3 expressed in human HEK293F cells co-expressing His6-tagged SMRT (1 to 899 residues) assessed as rapid dissociation inhibition using Fluor-de-lys substrate as substrate measured after compound dilution by jump dilution based analysis
[16] = target: 5-hydroxytryptamine receptor 2B (Homo sapiens, UniProt P41595); assay: Inhibition of human 5HT2B receptor
5-hydroxytryptamine receptor 2B, sequence (P41595 whole entry): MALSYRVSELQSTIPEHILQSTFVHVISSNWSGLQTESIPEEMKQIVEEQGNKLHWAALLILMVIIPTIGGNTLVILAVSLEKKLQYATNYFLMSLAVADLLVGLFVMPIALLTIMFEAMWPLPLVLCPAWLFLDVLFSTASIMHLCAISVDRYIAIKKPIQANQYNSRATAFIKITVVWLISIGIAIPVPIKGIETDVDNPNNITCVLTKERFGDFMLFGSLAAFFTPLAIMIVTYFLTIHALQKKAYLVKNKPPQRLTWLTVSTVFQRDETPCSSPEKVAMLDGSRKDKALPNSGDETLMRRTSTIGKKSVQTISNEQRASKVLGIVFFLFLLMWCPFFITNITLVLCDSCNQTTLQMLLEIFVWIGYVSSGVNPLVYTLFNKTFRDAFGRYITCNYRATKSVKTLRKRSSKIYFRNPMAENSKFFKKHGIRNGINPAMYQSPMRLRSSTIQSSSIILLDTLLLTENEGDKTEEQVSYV
Procedure, shortened: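 Off-target selectivity screen of 115 receptor, enzyme and transporter binding and biochemical assays. Compound tested in duplicate at 10 μM.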

| Compound | Fu [1] | pIC50 (Histone deacetylase 3 [2]) | IC50 [3] [nM] | pIC50 (Histone deacetylase 1) | pIC50 (Histone deacetylase 2) | pEC50 [4] | pIC50 (Cytochrome P450 2C9) | also measured |
| --- | --- | --- | --- | --- | --- | --- | --- | --- |
| CCCC[C@H](NC(=O)[C@H](CN)c1c(C)[nH]c2ccc(OC)cc12)c1ncc(-c2cc3ccccc3nc2OC)[nH]1 | < 0.0001 |  |  |  |  |  |  |  |
| CCCCCCCC[C@H](NC(=O)C1CN(C)C1)c1ncc(-c2cc3ccccc3nc2OC)[nH]1 |  | 5.28 | > 40000 | 4.74 | < 4.30 |  |  |  |
| CCC(=O)CCCCC[C@H](NC(=O)C1CN(C)C1)c1ncc(-c2cc3ccccc3nc2OC)[nH]1 | 0.0574 |  |  |  |  |  |  |  |
| CC[C@H](NC(=O)C1CN(C)C1)c1ncc(-c2cc3ccccc3nc2OC)[nH]1 |  | 4.55 | > 40000 | 4.64 | < 4.30 |  |  |  |
| CCC[C@H](NC(=O)C1CN(C)C1)c1ncc(-c2cc3ccccc3nc2OC)[nH]1 |  | 6.52 | 11000 | 6.41 | 5.47 |  |  |  |
| CCCCC[C@H](NC(=O)C1CN(C)C1)c1ncc(-c2cc3ccccc3nc2OC)[nH]1 |  | 5.46 | > 40000 | 5.33 | < 4.77 |  |  |  |
| CCCC[C@H](NC(=O)[C@H](C)c1c(C)[nH]c2ccc(OC)cc12)c1ncc(-c2cc3ccccc3nc2OC)[nH]1 |  | 6.68 | 300 | 7.33 | 6.92 | 5.54 | 5.54 |  |
| CCCC[C@H](NC(=O)Cc1c[nH]c2ccccc12)c1ncc(-c2cc3ccccc3nc2OC)[nH]1 |  | 6.47 | 40000 | 6.11 | 5.57 | 5.36 | 5.47 |  |
| CCCC[C@H](NC(=O)Cc1c[nH]c2ccc(OC)cc12)c1ncc(-c2cc3ccccc3nc2OC)[nH]1 |  | 6.44 | 860 | 6.60 | 6.30 | 5.60 | 5.80 |  |
| CCCC[C@H](NC(=O)[C@H](C)c1c(C)[nH]c2ccc(O)cc12)c1ncc(-c2cc3ccccc3nc2OC)[nH]1 | 0.0006 | 7.26 | 240 | 7.43 | 7.06 | 5.72 | 5.60 | Ratio IC50 [5]: 10; F [6]: 26%; half-life [7]: 1.2 h; inhibition (Histone deacetylase 3 [8]): Active; IC50 [9]: 3200 nM; Activity [10]: Non-Toxic; clearance [11]: 25 mL/min/kg; IC50 [12]: 2100 nM; Activity [13]: Non-Toxic; Activity [14]: Non-Toxic; inhibition (Histone deacetylase 3 [15]): Active; pIC50 [16]: > 6.00 |
| COc1nc2ccccc2cc1-c1cnc(CNC(=O)C2CN(C)C2)[nH]1 |  | 4.82 |  |  | < 4.30 |  |  |  |
| O=C(/C=C/c1cccc(S(=O)(=O)Nc2ccccc2)c1)NO [BELINOSTAT] | 0.138 |  |  |  |  |  |  |  |
| O=C(CCCCCCC(=O)Nc1ccccc1)NO [VORINOSTAT] | 0.75 |  |  |  |  |  |  |  |
| COc1nc2ccccc2cc1-c1cnc([C@H](C)NC(=O)C2CN(C)C2)[nH]1 |  | < 4.30 | > 40000 | < 4.30 | < 4.30 |  |  |  |
| CCCC[C@H](NC(=O)[C@H](CN)c1c(C)[nH]c2ccc(O)cc12)c1ncc(-c2cc3ccccc3nc2OC)[nH]1 | < 0.0001 | 8.33 | 1300 | 8.70 | 8.30 | < 4.52 | < 4.30 | IC50 [9]: 7400 nM; IC50 [12]: 4500 nM |
| CCCC[C@H](NC(=O)C1CN(C)C1)c1ncc(-c2cc3ccccc3nc2OC)[nH]1 |  | 6.80 | 17000 | 6.55 | 6.12 | < 4.52 | 4.30 | inhibition (Histone deacetylase 3 [8]): Active; Activity [10]: Non-Toxic; Activity [13]: Non-Toxic; Activity [14]: Non-Toxic; inhibition (Histone deacetylase 3 [15]): Active |
